Tests used:
Format in all cases: functional
SR = assay: Anticancer activity against human SR cells after 48 hrs
Procedure, shortened: (§1)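 NCI 60-line panel protocol with a 48 h incubation. Per line: GI50 = concentration giving 50% decrease in net cell growth; TGI = total growth inhibition; LC50 = net 50% loss of initial cells. When the level was not reached or was exceeded, the value is given as greater or less than the highest or lowest concentration tested.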

HCT-15 = assay: Anticancer activity against human HCT15 cells after 48 hrs; conditions: HCT-15, 48 h
Procedure, shortened: (§2)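 NCI Drug Evaluation Branch 60-cell-line screen across leukemia, melanoma, lung, colon, CNS, ovarian, renal, prostate and breast panels. The incubation period is 48 h. Parameters are derived from dose–response data: GI50 is the concentration giving 50% decrease in net growth, TGI is total growth inhibition, and LC50 is net 50% loss of initial cells. Values beyond the tested range are reported as greater or less than the maximum or minimum concentration.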

T47D = assay: Anticancer activity against human T47D cells after 48 hrs
Procedure, shortened: (§3)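 NCI ~60 human tumour cell line panel with a 48 h incubation. GI50 is the concentration giving a 50% fall in net growth, TGI gives total growth inhibition, and LC50 gives a net 50% loss of initial cells. An effect not reached or exceeded is reported as greater or less than the highest or lowest concentration tested.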

UACC-62 = assay: Anticancer activity against human UACC62 cells after 48 hrs; conditions: UACC-62, 48 h; procedure, shortened: as §3
IGROV-1 = assay: Anticancer activity against human IGROV1 cells after 48 hrs; conditions: IGROV-1, 48 h; procedure, shortened: as §2
LOX IMVI = assay: Anticancer activity against human LOXIMVI cells after 48 hrs; procedure, shortened: as §2
SK-MEL-28 = assay: Anticancer activity against human SK-MEL-28 cells after 48 hrs; conditions: SK-MEL-28, 48 h; procedure, shortened: as §1
NCI-H522 = assay: Anticancer activity against human NCI-H522 cells after 48 hrs; conditions: NCI-H522, 48 h; procedure, shortened: as §1
DU-145 = assay: Anticancer activity against human DU145 cells after 48 hrs; conditions: DU-145, 48 h; procedure, shortened: as §2
NCI-H460 = assay: Anticancer activity against human NCI-H460 cells after 48 hrs; conditions: NCI-H460, 48 h; procedure, shortened: as §1
SN12C = assay: Anticancer activity against human SN12C cells after 48 hrs; procedure, shortened: as §1
PC-3 = assay: Anticancer activity against human PC3 cells after 48 hrs; conditions: PC-3, 48 h; procedure, shortened: as §1
UACC-257 = assay: Anticancer activity against human UACC257 cells after 48 hrs; conditions: UACC-257, 48 h; procedure, shortened: as §3
HOP-92 = assay: Anticancer activity against human HOP92 cells after 48 hrs; conditions: HOP-92, 48 h; procedure, shortened: as §2
OVCAR-4 = assay: Anticancer activity against human OVCAR4 cells after 48 hrs; conditions: OVCAR-4, 48 h; procedure, shortened: as §1
NCI-H322M = assay: Anticancer activity against human NCI-H322M cells after 48 hrs; procedure, shortened: as §1
Rattus norvegicus = assay: Antiinflammatory activity in Wistar rat assessed as inhibition of carrageenan-induced hind paw edema at 20 mg/kg, po administered 30 mins before carrageenan challenge measured after 5 hrs by plethysmometer
Procedure, shortened: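 Wistar rats of either sex, 150–175 g, fasted 16 h, n = 6 per group. Compound given orally at 20 mg/kg as a suspension in 1% CMC in water (10 mL/kg); controls got vehicle only. After 30 min, 0.1 mL of 1% carrageenan in saline was injected subplantar into the left hind paw. Paw volume was measured by plethysmometer at 0, 3 and 5 h. Inhibition = (1 − Vt/Vc) × 100, reported as mean ± SEM.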

TK-10 = assay: Anticancer activity against human TK10 cells after 48 hrs; conditions: TK-10, 48 h; procedure, shortened: as §3
MDA-MB-231 = assay: Anticancer activity against human MDA-MB-231 cells after 48 hrs; conditions: MDA-MB-231, 48 h; procedure, shortened: as §2
BT-549 = assay: Anticancer activity against human BT549 cells after 48 hrs; conditions: BT-549, 48 h; procedure, shortened: as §2
SF-295 = assay: Anticancer activity against human SF295 cells after 48 hrs; conditions: SF-295, 48 h; procedure, shortened: as §1
SNB-19 = assay: Anticancer activity against human SNB19 cells after 48 hrs; conditions: SNB-19, 48 h; procedure, shortened: as §1
SW-620 = assay: Anticancer activity against human SW620 cells after 48 hrs; conditions: SW-620, 48 h; procedure, shortened: as §1
NCI/ADR-RES = assay: Anticancer activity against human NCI/ADR-RES cells after 48 hrs; procedure, shortened: as §1
MDA-MB-435 = assay: Anticancer activity against human MDA-MB-435 cells after 48 hrs; conditions: MDA-MB-435, 48 h; procedure, shortened: as §2
SK-OV-3 = assay: Anticancer activity against human SKOV3 cells after 48 hrs; conditions: SK-OV-3, 48 h; procedure, shortened: as §1
SF-539 = assay: Anticancer activity against human SF539 cells after 48 hrs; conditions: SF-539, 48 h; procedure, shortened: as §1
MCF7 = assay: Anticancer activity against human MCF7 cells after 48 hrs; conditions: MCF7, 48 h; procedure, shortened: as §2
KM12 = assay: Anticancer activity against human KM12 cells after 48 hrs; conditions: KM12, 48 h; procedure, shortened: as §2
[1] = read-out: LC50 (the source's name)

Cc1cc(O)c(C2=NN(c3ccc(S(N)(=O)=O)cc3)C(/C=C/c3ccccc3)C2)cc1Cl (centres undefined)
GI50 (SR): 12.7 µM | LC50 (concentration killing 50% of initial cells) (SR): 89.7 µM | TGI (SR): 33.8 µM | GI50 (HCT-15): 18.9 µM | CC50 (HCT-15; [1]): > 100 µM | GI50 (T47D): 3.38 µM | TGI (T47D): 14.7 µM | CC50 (T47D; [1]): 44.5 µM | GI50 (UACC-62): 2.89 µM | LC50 (UACC-62): 34 µM | TGI (UACC-62): 11.4 µM | GI50 (IGROV-1): 4.32 µM | LC50 (net 50% loss of initial cells) (IGROV-1): 68.7 µM | TGI (IGROV-1): 19.8 µM | GI50 (LOX IMVI): 3.94 µM | TGI (LOX IMVI): 16.2 µM | CC50 (LOX IMVI; [1]): 40.3 µM | GI50 (SK-MEL-28): 10.9 µM | TGI (SK-MEL-28): 23.8 µM | CC50 (SK-MEL-28; [1]): 52 µM | GI50 (NCI-H522): 4.62 µM | LC50 (concentration killing 50% of initial cells) (NCI-H522): 61.8 µM | TGI (NCI-H522): 19.4 µM | GI50 (DU-145): 14.1 µM | LC50 (concentration causing net 50% loss of initial cells) (DU-145): > 100 µM | TGI (DU-145): 38.6 µM | GI50 (NCI-H460): 4.03 µM | LC50 (50% lethal concentration) (NCI-H460): 41.3 µM | TGI (NCI-H460): 17 µM | GI50 (SN12C): 11.1 µM | LC50 (SN12C): 59.4 µM | TGI (SN12C): 25.6 µM | GI50 (PC-3): 3.15 µM | TGI (PC-3): 11.5 µM | CC50 (PC-3; [1]): 34 µM | GI50 (UACC-257): 14.5 µM | LC50 (UACC-257): > 100 µM | TGI (UACC-257): 45.7 µM | GI50 (HOP-92): 2.36 µM | TGI (HOP-92): 8.48 µM | CC50 (HOP-92; [1]): 34 µM | GI50 (OVCAR-4): 3.74 µM | LC50 (OVCAR-4): 48.6 µM | TGI (OVCAR-4): 18.9 µM | GI50 (NCI-H322M): 5.73 µM | LC50 (net 50% loss of initial cells) (NCI-H322M): > 100 µM | TGI (NCI-H322M): 27.5 µM | inhibition in vivo at 20 mg/kg (Rattus norvegicus): 71.4% | GI50 (TK-10): 14.8 µM | LC50 (TK-10): 60.7 µM | TGI (TK-10): 29.9 µM | GI50 (MDA-MB-231): 4.56 µM | TGI (MDA-MB-231): 16.3 µM | CC50 (MDA-MB-231; [1]): 40.8 µM | GI50 (BT-549): 6.12 µM | TGI (BT-549): 21.3 µM | CC50 (BT-549; [1]): 54.5 µM | GI50 (SF-295): 2.36 µM | LC50 (concentration giving net 50% loss of initial cells) (SF-295): 37.3 µM | TGI (SF-295): 11.9 µM | GI50 (SNB-19): 7.84 µM | TGI (SNB-19): 19.9 µM | CC50 (SNB-19; [1]): 44.7 µM | GI50 (SW-620): 11.7 µM | TGI (SW-620): 31.3 µM | CC50 (SW-620; [1]): 84 µM | GI50 (NCI/ADR-RES): 9.26 µM | TGI (NCI/ADR-RES): 22.7 µM | CC50 (NCI/ADR-RES; [1]): 53 µM | GI50 (MDA-MB-435): 8.87 µM | TGI (MDA-MB-435): 24 µM | CC50 (MDA-MB-435; [1]): 59.5 µM | GI50 (SK-OV-3): 5.52 µM | TGI (SK-OV-3): 17.9 µM | CC50 (SK-OV-3; [1]): 42.7 µM | GI50 (SF-539): 2.98 µM | LC50 (concentration causing net 50% loss of initial cells) (SF-539): 37.5 µM | TGI (SF-539): 14 µM | GI50 (MCF7): 3.93 µM | LC50 (MCF7): 40.1 µM | TGI (MCF7): 16.1 µM | GI50 (KM12): 11.7 µM | LC50 (concentration causing net 50% loss of initial cells) (KM12): > 100 µM | TGI (KM12): 34.8 µM

From ChEMBL document CHEMBL1914430, “Synthesis of some new 1,3,5-trisubstituted pyrazolines bearing benzene sulfonamide as anticancer and anti-inflammatory agents” (Bioorg Med Chem Lett, 2011)
